Ecoli WT expand – growth inhibitors of wild-type E. coli, primary screen, strain BW25113, expanded library, OD600; OD600 absorbance; growth inhibition, % at 100 µM; 98,000 compounds, 0.15% hits; AID 710, 2007;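 active = growth inhibition above about 50% at one test dose, limit read from the data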;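 also: growth measured after 20 h incubation at 37 °C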
Ecoli tolC – growth inhibitors of E. coli tolC mutant, primary screen, strain BW25113 ΔtolC::kan, 384-well; OD615; growth inhibition, % at 10 µM (by protocol); 65,000 compounds, 2.2% hits; AID 573, 2007;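 active = growth inhibition at or above a cutoff equal to the mean over every tested compound plus 3 SD, cut at about 60% in these data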;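 also: growth measured after 20 h incubation at 37 °C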
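Test system: tolC-deleted E. coli BW25113 | Medium: LB with kanamycin 50 µg/mL | Compound dosing: Single concentration, 10 µM final per compound | Schedule: 37 °C, 20 h exposure | Measured by: OD at 615 nm | Evaluation: Percent growth inhibition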
PostGolgi ctrl – growth inhibition of yeast control strain, primary screen, counter-screen for post-Golgi transport modulator project. efflux-deficient yeast background strain, growth absorbance A615, 16 h. 98,000 compounds, 5% hits. AID 738, 2007. inhibition, % at 10 µM
PLAP activator – PLAP enzyme activators, biochemical, luminescence, HTS; Alkaline phosphatase, placental type (Homo sapiens), P05187; purified PLAP enzyme, luminescent substrate read-out; active compounds read high; activation fold at 20 µM; 96,000 compounds, 1.2% hits; AID 696, 2007; in the data active = activation fold above about 2
PostGolgi yeast – phenotypic screen on post-Golgi transport, primary screen; post-Golgi transport phenotypic cell assay; inhibition, % at 10 µM; 98,000 compounds, 0.9% hits;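 also: yeast cells grown in 1536-well plates; yeast grown about 18 h at 30C before absorbance read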
HePTP inh – inhibitors of human HePTP phosphatase, primary screen, biochemical, absorbance, leukemia target. Tyrosine-protein phosphatase non-receptor type 7 (Homo sapiens), P35236. recombinant HePTP phosphatase activity, OD absorbance. inhibition, % at 20 µM. 110,000 compounds, 0.64% hits. AID 521, 2006; in the data active = inhibition above about 50%
Target sequence (P35236 whole entry, looked up): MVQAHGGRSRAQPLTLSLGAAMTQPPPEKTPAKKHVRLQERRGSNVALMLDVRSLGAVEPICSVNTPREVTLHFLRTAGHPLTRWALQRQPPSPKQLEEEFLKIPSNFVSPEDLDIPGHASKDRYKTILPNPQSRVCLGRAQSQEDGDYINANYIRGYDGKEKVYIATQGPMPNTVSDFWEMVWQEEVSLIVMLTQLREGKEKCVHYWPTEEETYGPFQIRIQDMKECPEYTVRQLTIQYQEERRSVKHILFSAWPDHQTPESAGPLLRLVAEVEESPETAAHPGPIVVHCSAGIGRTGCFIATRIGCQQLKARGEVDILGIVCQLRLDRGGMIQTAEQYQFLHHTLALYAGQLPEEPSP
Numbers stand for hits; - = inactive; . = no result shown. Hits are enriched below; roughly 5.5% of the tested compounds scored in any of these assays. Rule as the data show it, unless noted: active = inhibition above about 30%; inactive = the rest.

SMILES | Ecoli WT expand | Ecoli tolC | PostGolgi ctrl | PLAP activator | PostGolgi yeast | HePTP inh
C=CCSc1nc2c(c(=N)n1CC=C)C1CCCC1S2 (stereo unspecified) | - | 95.5 | - | - | - | -
COCCN1C(=O)c2oc3ccccc3c(=O)c2C1c1cccc(O)c1 (stereo unspecified) | - | - | 32 | - | - | -
O=C(Nc1nc2ccccc2[nH]1)C1CC(=O)N(c2ccc3c(c2)OCCO3)C1 (stereo unspecified) | - | - | - | 2.9 | - | -
Cc1ccccc1Nc1nc(Nc2ccccc2C)nc(SC2=NCCS2)n1 | - | . | - | - | - | .
CCn1cc(C(=O)OCc2ccccc2)c(=O)c2ccc(C)nc21 | - | - | - | - | - | -
Oc1ccc(CN2CCc3ccccc3C2)c2cccnc12 | 62.0 | . | - | 2.1 | - | .
O=c1ccc(/C=C/c2ccccc2)nn1Cc1ccccc1Cl | - | . | 41 | - | - | .
COC(=O)[C@@H](NC(=O)NC(C)CCc1ccccc1)C(C)C (stereo partly specified) | - | - | - | - | - | -
Cc1nn(CC(=O)Nc2sc3c(c2C#N)CCC(C(C)(C)C)C3)c(C)c1[N+](=O)[O-] (stereo unspecified) | - | . | 35.1 | - | - | .
O=C(CN1CCC(C(O)(c2ccccc2)c2ccccc2)CC1)Nc1cc(Cl)ccc1Cl | - | . | 37 | - | - | .
COc1cc(Oc2ccc(C(C)C)cc2C)nc(N)n1 | . | . | . | . | . | -
CC(=O)Cn1c(N2CCC(Cc3ccccc3)CC2)nc2c1c(=O)[nH]c(=O)n2C | - | - | - | - | - | -
O=C1c2ccc([N+](=O)[O-])cc2C(=O)N1Cc1ccccc1 | . | . | . | . | . | -
CCOC(=O)c1ccc(N2NC(=O)/C(=C/c3cc(Br)ccc3O)C2=O)cc1 | . | . | . | . | . | 75
O=C(NCCOc1nc(N2CCOCC2)nc(N2CCOCC2)n1)Nc1ccccc1 | - | . | - | - | - | .
COCCNC(=O)c1cn(C)c2ccc(S(=O)(=O)N(C)C3CCCCC3)cc2c1=O | - | - | 30 | - | - | -
O=C(c1cccs1)N1CCc2c([nH]c3ccccc23)C1c1ccc(Cl)cc1 (stereo unspecified) | - | . | 30 | - | - | .
O=C(CSc1nn(-c2ccc(F)cc2)c(=S)s1)N1CCN(C(=O)c2ccco2)CC1 | - | - | - | - | - | -
O=C(N/N=C/C(Br)=C/c1ccccc1)c1n[nH]c2c1CCC2 | - | . | - | - | - | .
Cc1cc2ncn(-c3ncnc4sc5c(c34)CCCC5)c2cc1C | - | . | 38.7 | - | - | .
Cc1c(Cl)c(C(=O)Nc2nc3ccccc3n2CCN2CCCCC2)nn1C | - | . | - | 2.5 | - | .
O=C(CN1CCCCC1)Nc1nnc(-c2ccccc2)s1 | - | - | - | 2 | - | -
Clc1cccc(COn2c(-c3ccc(Cl)cc3Cl)nc3ncccc32)c1 | - | . | 71.1 | - | - | .
Cc1cc(C)n(CC(O)Cn2c3ccc(Br)cc3c3cc(Br)ccc32)c(=O)n1 (stereo unspecified) | - | . | 103.5 | - | 99.3 | .
CCCCN(Cc1ccccc1)c1ncnc2nc[nH]c12 | - | - | - | 2.1 | - | -
SMILES | Ecoli WT expand | Ecoli tolC | PostGolgi ctrl | PLAP activator | PostGolgi yeast | HePTP inh
Cc1c(N2C(=O)CSC23C(=O)Nc2ccccc23)c(=O)n(-c2ccccc2)n1C (stereo unspecified) | - | - | 39.9 | - | - | -
CCOC(=O)CSc1nc2c(c(=O)[nH]c(=O)n2C)n1CCc1ccccc1 | - | - | - | - | - | -
Cc1ccn2cc(CNS(=O)(=O)c3ccc(Cl)s3)nc2c1 | - | - | - | 2.1 | - | -
O=C(c1ccc([N+](=O)[O-])cc1)N1CCN(Cc2cccc3ccccc23)CC1 | . | . | . | . | . | -
CCOC(=O)Cc1[nH]nc2c1C(c1cc(OC)ccc1OC)C(C#N)=C(N)O2 (stereo unspecified) | - | - | - | - | - | -
CC(=O)Nc1ccc(S(=O)(=O)N2CCCc3ccccc32)cc1 | - | - | - | - | - | -
O=C(c1ccco1)N1CCN(c2ncnc3scc(-c4ccccc4)c23)CC1 | - | . | - | - | - | .
Cc1cccc(NC(=S)NNC(=S)NCc2ccccc2)c1 | - | . | - | - | - | .
COc1ccc2nc(NC(=O)C3CCCN(S(=O)(=O)c4cccs4)C3)sc2c1 (stereo unspecified) | - | 68 | 38 | - | - | -
Cc1ccc(NC(=O)N(C2CCCCC2)C(C)c2cccnc2)cc1C (stereo unspecified) | - | . | 90.4 | - | 99.0 | .
c1ccc(-n2c(SCc3nc(-c4cccs4)no3)nnc2-c2ccco2)cc1 | - | - | 34.1 | - | - | -
O=c1cc(CSc2ccc(S(=O)(=O)N3CCCCC3)cn2)nc2sccn12 | - | - | 73 | - | 79 | -
Cc1cc(C)c(OCC(=O)Nc2c(C)cccc2C)c(C)c1 | . | . | . | . | . | -
COc1nnc(-c2ccc(N3CCCCC3)c(N)c2)c2ccccc12 | . | 62.7 | . | . | . | .
COc1cc2c(cc1NC(=O)c1ccc3ccccc3n1)oc1ccccc12 | . | . | . | . | . | -
Cc1nnc(SCCCN2C(=O)c3ccccc3C2=O)o1 | - | - | - | - | - | -
CCOc1cc(S(=O)(=O)NC2CCCC2)ccc1Cl | - | - | - | - | - | -
CCCC(=O)NCCCc1nc2ccccc2n1CCC | - | - | 40.3 | - | - | -
FC(F)(F)c1cccc(-c2nnc3ccc(C(F)(F)F)cn23)c1 | - | - | - | - | - | -
O=C(NNc1nc2ccccc2s1)c1ccccc1F | - | . | - | 2.3 | - | .
Cc1ccc(C2NC(=O)NC(O)(C(F)(F)F)C2C(=O)c2ccc(Br)cc2)cc1 (stereo unspecified) | . | . | . | . | . | -
OC1(c2ccc(OC(F)F)cc2)CSC(=Nc2cccnc2)N1C1CC1 (stereo unspecified) | - | . | 30 | - | - | .
O=S(=O)(c1ccc(Br)cc1Br)n1nnc2ccccc21 | . | . | . | . | . | -
O=C(CN1CCN(c2ccccn2)CC1)N1c2ccccc2Sc2ccc(C(F)(F)F)cc21 | - | - | 41 | - | - | -
COc1ccc(OCCSc2ncccn2)cc1 | - | - | 32.8 | - | - | -
SMILES | Ecoli WT expand | Ecoli tolC | PostGolgi ctrl | PLAP activator | PostGolgi yeast | HePTP inh
CC1CC(N(C(=O)c2ccccc2Cl)c2ccccc2)c2ccccc2N1 (stereo unspecified) | - | . | 39 | - | - | .
C#CCOc1ccc(/C=C2\C(=O)NC(=O)N(c3ccc(C)cc3)C2=O)cc1OC | . | . | . | . | . | -
C=CCN1C(=O)C(Cc2ccc(Br)cc2)S/C1=N\N=C\c1cccs1 (stereo unspecified) | . | . | . | . | . | -
N#Cc1c(NC(=O)c2ccc(Cn3cc(Br)cn3)o2)sc2c1CCCCCC2 | - | 61 | - | - | - | -
O=C(N/N=C/c1cccc(F)c1)c1csc2c1CCCC2 | - | . | 50.1 | - | - | .
COc1cccc(OC)c1C(=O)Nc1sc(C)c(C)c1C(N)=O | . | . | . | . | . | -
O=C(COc1ccc(Cl)cc1)Nc1ccc(F)c([N+](=O)[O-])c1 | . | . | . | . | . | -
Cc1ccnc(NC(=O)/C=C/c2cccc([N+](=O)[O-])c2)c1 | . | . | . | . | . | -
C=CCn1c(N)c(C(=O)OC(C)(C)C)c2nc3ccccc3nc21 | - | - | - | - | - | -
CCOC(=O)N1CCN(c2nc3ccccc3nc2C(C#N)S(=O)(=O)c2ccc(C)cc2)CC1 (stereo unspecified) | - | 77 | - | - | - | -
O=c1oc2ccccc2c(O)c1CN1CCCCC1 | - | - | 30 | - | - | -
